We go through six compounds from ChEMBL document CHEMBL1155744, “Cytotoxic dolabellane diterpenes from the Formosan soft coral Clavularia inflata” (2001).

Assay type in all cases: functional
Common to all, as to conditions: read-out: ED50 (the source's name)

One assay has as its system P388. In words: Cytotoxicity against mouse P388 cells. Put shortly:
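Mouse lymphocytic leukemia P-388 cells were supplied by the Pezzuto laboratory at the University of Illinois at Chicago. Cytotoxicity was tested in vitro, and values are reported as ED50 in µg/mL.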

For another assay, the system named is HT-29. The assay can be described thus: Cytotoxicity against human HT-29 cells. Put shortly: (§1)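 Cell lines were obtained from the American Type Culture Collection. Cytotoxicity was tested in vitro, and values are reported as ED50 in µg/mL.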
The next assay has as its system A549. In words: Cytotoxicity against human A549 cells. Put shortly:
as §1

Converted amounts (≈) assume the structure as drawn.

For `C=C1CC/C=C(\C)CCC2=C(C(C)C)C(=O)C[C@@]2(C)CC1=O`, the EC50 is 3.89 µg/mL (≈ 12.9 µM) in the assay with P388, greater than 50 µg/mL in the assay with HT-29 and greater than 50 µg/mL in the assay on A549.
For the compound `C=C1CC/C=C(\C)CCC2=C(C(C)C)C(=O)C[C@@]2(C)C[C@H]1O` (relative stereo), the EC50 in the assay with P388 was 3.82 µg/mL (≈ 12.6 µM); in the assay on HT-29, 9.19 µg/mL (≈ 30.4 µM); in the assay on A549 it was 8.1 µg/mL (≈ 26.8 µM).
For `C=C1CC[C@H]2O[C@@]2(C)C/C=C2/[C@@H](C(C)C)C(=O)C[C@]2(C)CC1=O` (relative stereo), the EC50 with P388 stood at 2.48 µg/mL (≈ 7.84 µM); in the assay with HT-29, 7.84 µg/mL (≈ 24.8 µM); in the assay on A549, 8.56 µg/mL (≈ 27.1 µM).
In the same order, the values of `C=C1CC[C@@H](OO)C(=C)CCC2=C(C(C)C)C(=O)C[C@@]2(C)CC1=O` (relative stereo) are 0.052 µg/mL (≈ 0.156 µM), 0.31 µg/mL (≈ 0.932 µM) and 0.57 µg/mL (≈ 1.71 µM).
In the same order, the values of `C=C1CC/C=C(\C)C/C=C2/[C@@H](C(C)C)C(=O)C[C@]2(C)CC1=O` (relative stereo) are 2.6 µg/mL (≈ 8.65 µM), 27.3 µg/mL (≈ 90.9 µM) and greater than 50 µg/mL.
As for `C=C1CC/C=C(\C)C[C@H]2O[C@@]23[C@@H](C(C)C)C(=O)C[C@]3(C)CC1=O` (relative stereo), the EC50 amounted to 3.83 µg/mL (≈ 12.1 µM) in the assay with P388, 6.39 µg/mL (≈ 20.2 µM) with HT-29 and 7.74 µg/mL (≈ 24.5 µM) with A549.
